Assay results from ChEMBL document CHEMBL1155362, “Synthesis, characterization and derivatization of some novel types of mono- and bis-imidazolidineiminothiones and imidazolidineiminodithiones with antitumor, antiviral, antibacterial and antifungal activities--part I” (Eur J Med Chem, 2009).
Calls of active or inactive are those of the source. No cut-off for these calls is given here.

Tests used:
Candida albicans [1] = test: Antifungal activity against Candida albicans IMRU 3669 at 1 mg/ml by agar disk diffusion assay; format: functional; conditions: read-out: DIZ
Procedure, shortened: (§1)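 Fungi maintained on Czapek's Dox agar; agar well diffusion with 1 cm wells and […] of each concentration (1, 2.5, 5 mg/mL) in DMF; inhibition zone diameter measured.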

Aspergillus niger [2] = test: Antifungal activity against Aspergillus niger IMI 31726 at 1 mg/ml by agar disk diffusion assay; format: functional; conditions: read-out: DIZ
Hepatovirus A [3] = test: Antiviral activity against HAV infected african green monkey Vero cells at 10^-2 dilution of 5 mg/ml by plaque formation assay; format: functional
Procedure, shortened: (§2)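 Compound dilutions prepared from a 5 mg/mL DMSO stock, using the maximum non-toxic dilution for Vero cells over 3 days; 0.1 mL virus (10³) mixed with 0.1 mL compound for 1 h at room temperature; mixture inoculated onto washed Vero monolayers in 12-well plates and adsorbed at 37 °C; 2× MEM/agarose overlay applied; read-out % reduction in plaque count versus untreated virus control.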

Human alphaherpesvirus 1 [4] = test: Antiviral activity against HSV1 infected african green monkey Vero cells at 10^-2 dilution of 5 mg/ml by plaque formation assay; format: functional; procedure, shortened: as §2
Coxsackievirus B4 [5] = test: Antiviral activity against Coxsackievirus B4 infected african green monkey Vero cells at 10^-2 dilution of 5 mg/ml by plaque formation assay; format: functional; procedure, shortened: as §2
Escherichia coli [6] = test: Antibacterial activity against Escherichia coli NCTC 10416 at 1 mg/ml by agar disk diffusion assay; format: functional; conditions: read-out: DIZ
Salmonella typhi [7] = test: Antibacterial activity against Salmonella typhi NCIMB 9331 at 1 mg/ml by agar disk diffusion assay; format: functional, Salmonella enterica subsp. enterica serovar Typhi; conditions: Salmonella enterica, read-out: DIZ
Bacillus subtilis [8] = test: Antibacterial activity against Bacillus subtilis NCTC 1040 at 1 mg/ml by agar disk diffusion assay; format: functional; conditions: read-out: DIZ
Staphylococcus aureus [9] = test: Antibacterial activity against Staphylococcus aureus NCTC 7447 at 1 mg/ml by agar disk diffusion assay; format: functional; conditions: read-out: DIZ
Candida albicans [10] = test: Antifungal activity against Candida albicans IMRU 3669 at 5 mg/ml by agar disk diffusion assay; format: functional; conditions: Candida albicans, IMRU 3669; read-out: DIZ; procedure, shortened: as §1
Escherichia coli [11] = test: Antibacterial activity against Escherichia coli NCTC 10416 at 5 mg/ml by agar disk diffusion assay; format: functional; conditions: read-out: DIZ
Salmonella typhi [12] = test: Antibacterial activity against Salmonella typhi NCIMB 9331 at 5 mg/ml by agar disk diffusion assay; format: functional, Salmonella enterica subsp. enterica serovar Typhi; conditions: Salmonella enterica, read-out: DIZ
Bacillus subtilis [13] = test: Antibacterial activity against Bacillus subtilis NCTC 1040 at 5 mg/ml by agar disk diffusion assay; format: functional; conditions: read-out: DIZ
Staphylococcus aureus [14] = test: Antibacterial activity against Staphylococcus aureus NCTC 7447 at 5 mg/ml by agar disk diffusion assay; format: functional; conditions: read-out: DIZ
Aspergillus niger [15] = test: Antifungal activity against Aspergillus niger IMI 31726 at 5 mg/ml by agar disk diffusion assay; format: functional; conditions: read-out: DIZ
Hepatovirus A [16] = test: Antiviral activity against HAV infected african green monkey Vero cells at 10^-3 dilution of 5 mg/ml by plaque formation assay; format: functional; procedure, shortened: as §2
Human alphaherpesvirus 1 [17] = test: Antiviral activity against HSV1 infected african green monkey Vero cells at 10^-3 dilution of 5 mg/ml by plaque formation assay; format: functional; procedure, shortened: as §2
Coxsackievirus B4 [18] = test: Antiviral activity against Coxsackievirus B4 infected african green monkey Vero cells at 10^-3 dilution of 5 mg/ml by plaque formation assay; format: functional; procedure, shortened: as §2
Candida albicans [19] = test: Antifungal activity against Candida albicans IMRU 3669 at 4 mg/ml by agar disk diffusion assay; format: functional; conditions: read-out: DIZ
Aspergillus niger [20] = test: Antifungal activity against Aspergillus niger IMI 31726 at 4 mg/ml by agar disk diffusion assay; format: functional; conditions: read-out: DIZ
Hepatovirus A [21] = test: Antiviral activity against Hepatitis A virus infected african green monkey Vero cells at 10^-4 dilution of 5 mg/ml by plaque formation assay; format: functional; procedure, shortened: as §2
Human alphaherpesvirus 1 [22] = test: Antiviral activity against HSV1 infected african green monkey Vero cells at 10^-4 dilution of 5 mg/ml by plaque formation assay; format: functional; procedure, shortened: as §2
Coxsackievirus B4 [23] = test: Antiviral activity against Coxsackievirus B4 infected african green monkey Vero cells at 10^-4 dilution of 5 mg/ml by plaque formation assay; format: functional, organism-based; procedure, shortened: as §2
Escherichia coli [24] = test: Antibacterial activity against Escherichia coli NCTC 10416 at 4 mg/ml by agar disk diffusion assay; format: functional; conditions: read-out: DIZ
Salmonella typhi [25] = test: Antibacterial activity against Salmonella typhi NCIMB 9331 at 4 mg/ml by agar disk diffusion assay; format: functional, Salmonella enterica subsp. enterica serovar Typhi; conditions: Salmonella enterica, read-out: DIZ
Bacillus subtilis [26] = test: Antibacterial activity against Bacillus subtilis NCTC 1040 at 4 mg/ml by agar disk diffusion assay; format: functional; conditions: read-out: DIZ
Staphylococcus aureus [27] = test: Antibacterial activity against Staphylococcus aureus NCTC 7447 at 4 mg/ml by agar disk diffusion assay; format: functional; conditions: read-out: DIZ

## O=C1C(=S)N(c2ccc(Br)cc2)C(=O)N1c1ccc2c(c1)Cc1ccccc1-2
Candida albicans [1]
  zone of inhibition at 1000 µg/mL: 13 mm
Aspergillus niger [2]
  zone of inhibition at 1000 µg/mL: 13 mm
Hepatovirus A [3]
  Activity: inactive
Human alphaherpesvirus 1 [4]
  Activity: 40%
Coxsackievirus B4 [5]
  Activity: inactive
Escherichia coli [6]
  zone of inhibition at 1000 µg/mL: 11 mm
Salmonella typhi [7]
  zone of inhibition at 1000 µg/mL: 12 mm
Bacillus subtilis [8]
  zone of inhibition at 1000 µg/mL: 14 mm
Staphylococcus aureus [9]
  zone of inhibition at 1000 µg/mL: 13 mm

## CCOc1ccc(N2C(=O)N(c3ccc4c(c3)Cc3ccccc3-4)C(=O)C2=S)cc1
Candida albicans [10]
  zone of inhibition at 5000 µg/mL: 14.5 mm
Hepatovirus A [3]
  Activity: 50%
Human alphaherpesvirus 1 [4]
  Activity: 50%
Coxsackievirus B4 [5]
  Activity: 60%
Escherichia coli [11]
  zone of inhibition at 5000 µg/mL: 19 mm
Salmonella typhi [12]
  zone of inhibition at 5000 µg/mL: 17.5 mm
Bacillus subtilis [13]
  zone of inhibition at 5000 µg/mL: 17 mm
Staphylococcus aureus [14]
  zone of inhibition at 5000 µg/mL: 15.5 mm

## CCOc1ccc(N2C(=O)N(c3ccc4c(c3)Cc3ccccc3-4)C(=N)C2=S)cc1
Candida albicans [10]
  zone of inhibition at 5000 µg/mL: 15 mm
Aspergillus niger [15]
  zone of inhibition at 5000 µg/mL: 20 mm
Hepatovirus A [16]
  Activity: inactive
Human alphaherpesvirus 1 [17]
  Activity: 50%
Coxsackievirus B4 [18]
  Activity: inactive
Escherichia coli [11]
  zone of inhibition at 5000 µg/mL: 17 mm
Salmonella typhi [12]
  zone of inhibition at 5000 µg/mL: 18 mm
Bacillus subtilis [13]
  zone of inhibition at 5000 µg/mL: 17 mm
Staphylococcus aureus [14]
  zone of inhibition at 5000 µg/mL: 19 mm

## N=C1C(=S)N(c2ccc(Br)cc2)C(=O)N1c1ccc(Cl)c(C(F)(F)F)c1
Candida albicans [19]
  zone of inhibition at 4000 µg/mL: 16 mm
Aspergillus niger [20]
  zone of inhibition at 4000 µg/mL: 16 mm
Hepatovirus A [21]
  Activity: inactive
Human alphaherpesvirus 1 [22]
  Activity: 50%
Coxsackievirus B4 [23]
  Activity: inactive
Escherichia coli [24]
  zone of inhibition at 4000 µg/mL: 18 mm
Salmonella typhi [25]
  zone of inhibition at 4000 µg/mL: 16.5 mm
Bacillus subtilis [26]
  zone of inhibition at 4000 µg/mL: 16 mm
Staphylococcus aureus [27]
  zone of inhibition at 4000 µg/mL: 17.5 mm
